Laboratory results from ChEMBL document CHEMBL5325427.
Values after ≈ are worked out from the molar mass of the structure shown. Active and inactive are the calls of the source. The calls are words filed in the database; no cut-off is given here.

Legend:
[1] = Selectivity index, ratio of CC50 for African green monkey Vero E6 cells to IC50 for antiviral activity against MERS-CoV NRCE-HKU270 infected in Vero E6 cells; format: toxicity, cell-based, Vero C1008; settings: read-out: Ratio CC50/IC50
SARS-CoV-2 [2] = experiment: Antiviral activity against SARS CoV-2 infected in human Caco-2 cells assessed as reduction in OAS1 expression at 20 ug/ml preincubated with cells for 24 hrs followed by viral infection and measured after 3 to 12 hrs by real-time PCR assay; format: functional, organism-based; settings: Severe acute respiratory syndrome coronavirus 2, dose 20.0 µg/ml, time lower 27.0 hrs, time upper […]
[3] = Toxicity in Balb/c mouse assessed as histological changes in kidney by measuring toxicity score at 12.5 to 25 mg/kg by H and E staining based analysis; format: organism-based; settings: in vivo, dose 12.5-25 mg/kg
Procedure, shortened: (§1)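 After the 14-day daily intraperitoneal dosing (12.5 or 25 mg/kg, female Balb/c), liver, kidney, spleen, heart and lung were fixed 24 h in 10% neutral-buffered formalin and paraffin-embedded. Sections of 4 μm were stained with H&E. Lesions were scored nil 0, mild 1, moderate 2, severe 3.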

[4] = Toxicity in Balb/c mouse assessed as effect on AST at 12.5 to 25 mg/kg; format: organism-based; settings: in vivo, dose 12.5-25 mg/kg
Procedure, shortened: (§2)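 Female Balb/c mice were randomised to vehicle (0.5% DMSO in PBS) or 12.5 or 25 mg/kg intraperitoneally daily for 14 days, then followed 12 days after treatment. Body weight, haematology and blood chemistry were compared with vehicle controls; n = 3–5.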

[5] = Aqueous solubility of the compound in PBS buffer at pH 7.4 at 200 uM by microplate reader method; format: physicochemical
[6] = Permeability of the compound across apical to basolateral side in human Caco-2 cells assessed as drug recovery at pH 6.5 to 7.4; format: ADME, cell-based; settings: Caco-2, pH 6.5, read-out: Drug recovery
Procedure, shortened: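 Caco-2 cells (0.5 × 10^6/well) were grown 7 days on collagen-coated transwell filters. Compound was dosed at 50, 75 and 100 μM input in 1% DMSO/HBSS, apical pH 6.5 and basolateral pH 7.4. Samples were taken every 30 min for 2 h in duplicate and quantified by LC/MS/MS. Papp was calculated from receiver concentration, time, area and mid-point donor and receiver concentrations. Monolayer integrity required fluorescein Papp below 1.5 × 10−6 cm/s.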

[7] = Toxicity in Balb/c mouse assessed as change in histological variation in lung at 12.5 to 25 mg/kg by H and E staining based analysis; format: organism-based; settings: in vivo, dose 12.5-25 mg/kg; procedure, shortened: as §1
[8] = Stability in CD-1 mouse liver microsomes assessed as compound remaining at 1 uM measured after 60 mins in absence of NADPH by LC-MS-MS analysis; format: ADME, Microsome; settings: read-out: Stability
Procedure, shortened: (§3)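 Compound was incubated in liver microsomes without NADPH. Percent remaining was measured after 60 min.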

[9] = Toxicity in Balb/c mouse assessed as effect on urea at 12.5 to 25 mg/kg; format: organism-based; settings: in vivo, dose 12.5-25 mg/kg; procedure, shortened: as §2
[10] = Toxicity in Balb/c mouse assessed as histological changes in liver by measuring toxicity score at 25 mg/kg by H and E staining based analysis; format: organism-based; settings: in vivo; procedure, shortened: as §1
[11] = Toxicity in Balb/c mouse assessed as effect on total protein at 12.5 to 25 mg/kg; format: organism-based; settings: in vivo, dose 12.5-25 mg/kg; procedure, shortened: as §2
[12] = target: Replicase polyprotein 1ab (Severe acute respiratory syndrome coronavirus 2) (UniProt P0DTD1); experiment: Inhibition of SARS-CoV-2 3CLpro at 10 ug/ml preincubated with enzyme for 30 mins followed by substrate addition and measured after 4 hrs by fluorescence based analysis; settings: dose 10.0 µg/ml, time 4.5 hrs
Procedure, shortened: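 Recombinant SARS-CoV-2 3CLpro (1.5 ng/μl) was pre-incubated with compound 30 min at RT. Fluorogenic substrate was added to a final 40 μM and incubated 4 h at RT. Fluorescence was read at Ex 360/Em 460 nm. Wells were run in triplicate and blank was subtracted.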

[13] = Toxicity in Balb/c mouse assessed as change in histological variation in kidney at 12.5 to 25 mg/kg by H and E staining based analysis; format: organism-based; settings: in vivo, dose 12.5-25 mg/kg; procedure, shortened: as §1
[14] = Toxicity in Balb/c mouse assessed as effect on total bilirubin at 12.5 to 25 mg/kg; format: organism-based; settings: in vivo, dose 12.5-25 mg/kg; procedure, shortened: as §2
[15] = Toxicity in Balb/c mouse assessed as effect on gamma GT at 12.5 to 25 mg/kg; format: organism-based; settings: in vivo, dose 12.5-25 mg/kg; procedure, shortened: as §2
[16] = Selectivity index, ratio of CC50 for African green monkey Vero E6 cells to IC50 for antiviral activity against SARS-CoV-2 NRC-03-nhCoV infected in african green monkey Vero E6 cells; format: toxicity, cell-based, Vero C1008; settings: read-out: Ratio CC50/IC50
[17] = Toxicity in Balb/c mouse assessed as effect on body weight loss at 25 to 100 mg/kg, ip administered as single dose measured upto 15 days; format: organism-based; settings: in vivo, 360 h, dose 25-100 mg/kg, time < 15 day
[18] = target: Replicase polyprotein 1ab (Severe acute respiratory syndrome coronavirus 2, UniProt P0DTD1); experiment: Inhibition of recombinant SARS CoV-2 PL protease incubated for 2 hrs followed by substrate addition and measured after 1 hr by fluorescence based analysis
[19] = Toxicity in Balb/c mouse assessed as histological changes in lung by measuring toxicity score at 12.5 to 25 mg/kg by H and E staining based analysis; format: organism-based; settings: in vivo, dose 12.5-25 mg/kg; procedure, shortened: as §1
SARS-CoV-2 [20] = experiment: Antiviral activity against SARS CoV-2 infected in human Caco-2 cells assessed as reduction in IL-6 expression at 20 ug/ml preincubated with cells for 24 hrs followed by viral infection and measured after 3 to 12 hrs by real-time PCR assay; format: functional, organism-based; settings: Severe acute respiratory syndrome coronavirus 2, dose 20.0 µg/ml, time lower 27.0 hrs, time upper […]
[21] = Stability in human liver microsomes assessed as half life at 1 uM in presence of NADPH by LC-MS-MS analysis; format: ADME, Microsome
[22] = Toxicity in Balb/c mouse assessed as effect on ALT at 12.5 to 25 mg/kg; format: organism-based; settings: in vivo, dose 12.5-25 mg/kg; procedure, shortened: as §2
[23] = Toxicity in Balb/c mouse assessed as reduction in platelet population at 25 mg/kg; format: organism-based; settings: in vivo
Vero C1008 = experiment: Cytotoxicity against African green monkey Vero E6 cells measured after 72 hrs by crystal violet staining based analysis; format: toxicity, cell-based; settings: chlorocebus sabaeus, vero c1008, 72 h
Procedure, shortened: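 Vero-E6 cells were seeded at 3 × 10^5 cells/mL, grown 24 h at 37 °C with 5% CO2, then given graded compound concentrations in triplicate for 72 h. Stocks were made in 10% DMSO in DMEM. Cells were fixed in 10% formalin, stained with 0.1% crystal violet, dissolved in methanol and read at A570. CC50 was taken by nonlinear regression of log concentration versus normalised response against untreated cells.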

[24] = Stability in human microsomes assessed as compound remaining at 1 uM measured after 60 mins in absence of NADPH by LC-MS-MS analysis; format: ADME, Microsome; settings: read-out: Stability; procedure, shortened: as §3
[25] = Toxicity in Balb/c mouse assessed as histological changes in liver by measuring toxicity score at 12.5 mg/kg by H and E staining based analysis; format: organism-based; settings: in vivo; procedure, shortened: as §1
[26] = Toxicity in Balb/c mouse assessed as change in histological variation in liver at 12.5 to 25 mg/kg by H and E staining based analysis; format: organism-based; settings: in vivo, dose 12.5-25 mg/kg; procedure, shortened: as §1
[27] = Toxicity in Balb/c mouse assessed as effect on body weight loss at 12.5 to 25 mg/kg, ip administered as multiple dose measured upto 15 days; format: organism-based; settings: in vivo, 360 h, dose 12.5-25 mg/kg, time < 15 day; procedure, shortened: as §2

**Q.** For COc1ccc2[nH]c3c(c2c1)C[C@]1(OC)CC[C@H]2c4[nH]c5ccccc5c4CCN2[C@@H]1C3, which selectivity ratio [1] is on record?
**A.** 8.96

**Q.** What about the Activity (SARS-CoV-2 [2]) of the same compound?
**A.** Active

**Q.** What about the Activity [3] of the same compound?
**A.** 0

**Q.** What about the Activity [4] of the same compound?
**A.** Non-Toxic

**Q.** And the solubility at 200 µM [5]?
**A.** 166 µM (≈ 71 µg/mL)

**Q.** What about the recovery [6] of the same compound?
**A.** 77%

**Q.** What about the Activity [7] of the same compound?
**A.** Non-Toxic

**Q.** And the remaining at 1 h, 1 µM [8]?
**A.** 108%

**Q.** And the Activity [9]?
**A.** Non-Toxic

**Q.** And the Activity [10]?
**A.** 0

**Q.** What about the Activity [11] of the same compound?
**A.** Non-Toxic

**Q.** What about the inhibition [12] of the same compound?
**A.** inactive

**Q.** What about the Activity [13] of the same compound?
**A.** Non-Toxic

**Q.** And the Activity [14]?
**A.** Non-Toxic

**Q.** What about the Activity [15] of the same compound?
**A.** Non-Toxic

**Q.** And the selectivity ratio [16]?
**A.** 4.6

**Q.** And the Activity [17]?
**A.** Non-Toxic

**Q.** What about the IC50 [18] of the same compound?
**A.** 91.2 nM

**Q.** And the Activity [19]?
**A.** 0

**Q.** And the Activity (SARS-CoV-2 [20])?
**A.** Active

**Q.** What about the t1/2 [21] of the same compound?
**A.** > 1 h

**Q.** And the Activity [22]?
**A.** Non-Toxic

**Q.** And the Activity [23]?
**A.** Non-Toxic

**Q.** And the CC50 (Vero C1008)?
**A.** 55.63 µg/mL (≈ 130 µM)

**Q.** What about the remaining at 1 h, 1 µM [24] of the same compound?
**A.** 102%

**Q.** What about the Activity [25] of the same compound?
**A.** 0

**Q.** And the Activity [26]?
**A.** Non-Toxic

**Q.** And the Activity [27]?
**A.** Non-Toxic
